The values that follow come from ChEMBL document CHEMBL1121685, “Development of new mitomycin C and porfiromycin analogues” (J Med Chem, 1981).

The test system of data set [1] is Mus musculus. Put plainly: Effect of compound on total white blood cell count in BDG1 male mice, after intraperitoneal administration at a dose of 29.6 mg/kg on day 3. The class given is functional. An outline of the steps:
(§1)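 Single ip dose given on day 0 to BDG1 male mice over a descending dose series. Total white blood cell count is expressed as % change from untreated control on days 3, 5 and 7. Significance is flagged at p ≤ 0.05 and p ≤ 0.01.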

Data set [2] relates to Mus musculus. Description: Activity of compound dose of 1.13 mg/kg/day against Murine B-16 Melanocarcinoma in mice. The class given is functional.
Data set [3] has as its system Mus musculus. Description: Activity of compound dose of 2.25 mg/kg/day against Murine B-16 Melanocarcinoma in mice. The class given is functional.
Data set [4] deals with Mus musculus. Description: Effect of compound on total white blood cell count in BDG1 male mice, after intraperitoneal administration at a dose of 39.4 mg/kg on day 5. The class given is functional. An outline of the steps: as §1
The test system of data set [5] is Mus musculus. Put plainly: Activity of compound dose of 18 mg/kg/day against Murine B-16 Melanocarcinoma in mice. The class given is functional.
Data set [6] relates to Mus musculus. Put plainly: Effect of compound on total white blood cell count in BDG1 male mice, after intraperitoneal administration at a dose of 29.6 mg/kg on day 5. The class given is functional. Put shortly:
as §1

Data set [7] has as its system Mus musculus. Put plainly: Effect of compound on total white blood cell count in BDG1 male mice, after intraperitoneal administration at a dose of 22.2 mg/kg on day 5. The class given is functional. An outline of the steps:
as §1

The test system of data set [8] is Mus musculus. Description: Effect of compound on total white blood cell count in BDG1 male mice, after intraperitoneal administration at a dose of 22.2 mg/kg on day 3. It is filed as functional. An outline of the steps:
as §1

Data set [9] relates to Mus musculus. Put plainly: Number of cured survivors, 45 days after administration of compound at a dose of 18 mg/kg/day in mice. It is filed as functional.
The subject of data set [10] is Mus musculus. Description: Effect of compound on total white blood cell count in BDG1 male mice, after intraperitoneal administration at a dose of 22.2 mg/kg on day 7. It is filed as functional. An outline of the steps:
as §1

The species entered for data set [11] is Mus musculus. Description: Half-wave potential produced by the compound at their optimal dose. The class given is functional. Set-up: unit not given here.
The test system of data set [12] is Mus musculus. Description: Number of cured survivors, 45 days after administration of compound at a dose of 36 mg/kg/day in mice. The class given is functional.
The subject of data set [13] is Mus musculus. Description: Effect of compound on total white blood cell count in BDG1 male mice, after intraperitoneal administration at a dose of 39.4 mg/kg on day 3. It is filed as functional. An outline of the steps:
as §1

Data set [14] concerns Mus musculus. Put plainly: Activity of compound dose of 36 mg/kg/day against Murine B-16 Melanocarcinoma in mice. The class given is functional.
The species entered for data set [15] is Mus musculus. Description: Degree of leukopenia produced by compound is assessed form Percent change in white cells on days 5. It is filed as functional. Put shortly:
(§2)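 BDG₁ male mice received a single ip dose on day 0. The dose series topped out at the LD₅₀ level, or at twice the optimal dose for some agents. Total white blood cell count was taken on days 3, 5 and 7 and expressed as % change from untreated controls. Significance was set at p ≤ 0.05 or p ≤ 0.01.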

Data set [16] deals with Mus musculus. Put plainly: Effect of compound on total white blood cell count in BDG1 male mice, after intraperitoneal administration at a dose 29.6 mg/kg on day 7. The class given is functional. An outline of the steps:
as §2

The nature of data set [17]: Therapeutic ratio is expressed as ratio of optimal dose and minimum effective dose. It is filed as ADME. Conditions: mouse; read-out: TR. An outline of the steps:
(§3)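 10⁶ P-388 ascites cells implanted ip in CDF₁ female mice. Six mice per dose, 10 saline-injected controls, and a concurrent mitomycin C reference group. %T/C = median survival time of treated/control × 100. MED is the lowest dose giving %T/C > 125. Therapeutic ratio = optimal dose/MED.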

Data set [18] deals with Mus musculus. Put plainly: Number of tumored survivors, 45 days after administration of compound at a dose of 18 mg/kg/day in mice. It is filed as functional.
Data set [19] has as its system Mus musculus. Put plainly: Activity of compound dose of 4.5 mg/kg/day against Murine B-16 Melanocarcinoma in mice. It is filed as functional.
Data set [20] concerns Mus musculus. Description: Effect of compound on total white blood cell count in BDG1 male mice, after intraperitoneal administration at a dose of 50.9 mg/kg on day 7. The class given is functional. Put shortly:
(§4)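 Single ip dose given on day 0 to BDG₁ male mice. Total white blood cell count measured on days 3, 5 and 7, expressed as % change from control. Highest dose was at the LD₅₀, or at twice the optimal dose where so footnoted. Significance reported at p ≤ 0.05 and p ≤ 0.01. D marks death of one or more mice.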

Data set [21] concerns Mus musculus. Put plainly: Activity of compound dose of 9 mg/kg/day against Murine B-16 Melanocarcinoma in mice. It is filed as functional.
Data set [22] relates to Mus musculus. Description: Antitumor activity against P-388 murine leukemia cells in CDF1 female mice after intraperitoneal administration at the specified optimal dose of 12.8 mg/kg. The class given is functional.
For data set [23], the system named is Mus musculus. Put plainly: Minimum effective dose that show activity against P-388 murine leukemia cells in CDF1 female mice, after intraperitoneal administration (optimal dose is 12.8 mg/kg). The class given is functional. Conditions: P388, ip, read-out: MED. An outline of the steps:
as §3

In data set [24] the test system is Mus musculus. Put plainly: Effect of compound on total white blood cell count in BDG1 male mice, after intraperitoneal administration at a dose of 50.9 mg/kg on day 3. It is filed as functional. Put shortly:
as §4

Data set [25] has as its system Mus musculus. Put plainly: Effect of compound on total white blood cell count in BDG1 male mice, after intraperitoneal administration at a dose of 1.69 mg/kg on day 3. It is filed as functional. Put shortly: as §2
Data set [26] is filed under the species Mus musculus. Description: Degree of leukopenia produced by compound is assessed form Percent change in white cells on day 7. The class given is functional. An outline of the steps:
as §2

In data set [27] the test system is Mus musculus. Put plainly: Antitumor activity against P-388 murine leukemia cells in CDF1 female mice after intraperitoneal administration at the specified optimal dose of 1.6 mg/kg. It is filed as functional.
Data set [28] relates to Mus musculus. Put plainly: Effect of compound on total white blood cell count in BDG1 male mice, after intraperitoneal administration at a dose of 3 mg/kg on day 7. The class given is functional. Put shortly:
as §1

Data set [29] relates to Mus musculus. Description: Effect of compound on total white blood cell count in BDG1 male mice, after intraperitoneal administration at a dose of 1.27 mg/kg on day 7. The class given is functional. Put shortly: as §2
In data set [30] the test system is Mus musculus. Description: Effect of compound on total white blood cell count in BDG1 male mice, after intraperitoneal administration at a dose of 1.27 mg/kg on day 5. The class given is functional. Put shortly:
as §2

Data set [31] concerns Mus musculus. Description: Effect of compound on total white blood cell count in BDG1 male mice, after intraperitoneal administration at a dose of 1.27 mg/kg on day 3. The class given is functional. Put shortly:
as §2

Data set [32] deals with Mus musculus. Description: Effect of compound on total white blood cell count in BDG1 male mice, after intraperitoneal administration at a dose of 3 mg/kg on day 3. The class given is functional. An outline of the steps:
as §1

The test system of data set [33] is Mus musculus. Put plainly: Effect of compound on total white blood cell count in BDG1 male mice, after intraperitoneal administration at a dose of 2.55 mg/kg on day 3. The class given is functional. An outline of the steps: as §1
The subject of data set [34] is Mus musculus. Put plainly: Effect of compound on total white blood cell count in BDG1 male mice, after intraperitoneal administration at a dose of 2.55 mg/kg on day 5. The class given is functional. An outline of the steps: as §1
Data set [35] relates to Mus musculus. Description: Effect of compound on total white blood cell count in BDG1 male mice, after intraperitoneal administration at a dose of 3 mg/kg on day 5. It is filed as functional. Put shortly:
as §1

Data set [36] deals with Mus musculus. Put plainly: Effect of compound on total white blood cell count in BDG1 male mice, after intraperitoneal administration at a dose of 2.55 mg/kg on day 7. The class given is functional. Put shortly: as §1
The test system of data set [37] is Mus musculus. Put plainly: Minimum effective dose that show activity against P-388 murine leukemia cells in CDF1 female mice, after intraperitoneal administration (optimal dose is 1.6 mg/kg). Conditions: P388, ip, read-out: MED. The class given is functional.
Data set [38] has as its system Mus musculus. Put plainly: Effect of compound on total white blood cell count in BDG1 male mice, after intraperitoneal administration at a dose of 1.69 mg/kg on day 5. It is filed as functional. Put shortly: as §2
Data set [39] concerns Mus musculus. Put plainly: Effect of compound on total white blood cell count in BDG1 male mice, after intraperitoneal administration at a dose of 1.69 mg/kg on day 7. The class given is functional. Put shortly: as §2

One may read the T/C as the ratio of treated to control.

For the molecule `COC12[C@@H]3N[C@@H]3CN1C1=C(C(=O)C(NCc3ccco3)=C(C)C1=O)[C@@H]2COC(N)=O` (stereo partly specified), the Change is reported as -78% in data set [1]; -74% in data set [4]; -67% in data set [6]; 62% in data set [7]; -70% in data set [8]; -1% in data set [10]. Further, the Change was -84% in [13]; -54% in [15]; 0% in data set [16]; -64% in [20]; -76% in data set [24]. Further, the T/C in data set [2] is given as 125%; in data set [3], 148%; in data set [5], 219%; in data set [14], 247%; in data set [19], 170%; in data set [21] it was 186%. Moreover, the T/C in [22] is listed as 276%. For the same molecule, the Survivors in data set [9] worked out at 3; in [12], 6; in data set [18], 1. The molecule also returned an E1/2 in data set [11] of -0.39. In addition, the selectivity ratio in [17] was above 32. For the same molecule, the minimal effective dose in [23] was below 0.4 mg/kg.

For `COC12[C@@H]3N[C@@H]3CN1C1=C(C(=O)C(N3CC3)=C(C)C1=O)[C@@H]2COC(N)=O` (stereo partly specified), the Change in [25] is 16%; in data set [26], -11%; in [28], 13%; in data set [29], 3%; in data set [30], 27%; in [31], -16%. In addition, the Change in data set [32] is -12%; in data set [33], 15%; in data set [34], 34%; in [35], 3%; in data set [36], 18%; in data set [38], 9%. Further, the Change in data set [39] was -11%. The T/C in data set [27] is reported as 266%. The molecule also displayed an E1/2 in data set [11] of -0.31. Also, in data set [17], the selectivity ratio is 64. Also, the minimal effective dose in data set [37] came to 0.025 mg/kg.
